Compound activity: PubChem, several laboratories
An excerpt weighted towards active compounds, which were near 4.2% of everything screened.
ANO1 activ – activators or potentiators of mouse TMEM16A chloride channel; Q8BHY3; HEK293 TMEM16A/YFP-H148Q/I152L, iodide quench fluorescence; stronger effect = lower value; B-score at 10 µM; hit rate 0.3% among 340,000; AID 623877;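 active = fluorescence-ratio B-score plate-corrected deviation score at least 3 library SD below zero, with starting fluorescence score within 5 deviations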;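 also: channel opened by trigger with iodide after compound preincubation; score built on the fluorescence ratio of max minus min over baseline; more negative score means more quench and so TMEM16A activation or potentiation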
Target sequence (Q8BHY3 whole entry, looked up): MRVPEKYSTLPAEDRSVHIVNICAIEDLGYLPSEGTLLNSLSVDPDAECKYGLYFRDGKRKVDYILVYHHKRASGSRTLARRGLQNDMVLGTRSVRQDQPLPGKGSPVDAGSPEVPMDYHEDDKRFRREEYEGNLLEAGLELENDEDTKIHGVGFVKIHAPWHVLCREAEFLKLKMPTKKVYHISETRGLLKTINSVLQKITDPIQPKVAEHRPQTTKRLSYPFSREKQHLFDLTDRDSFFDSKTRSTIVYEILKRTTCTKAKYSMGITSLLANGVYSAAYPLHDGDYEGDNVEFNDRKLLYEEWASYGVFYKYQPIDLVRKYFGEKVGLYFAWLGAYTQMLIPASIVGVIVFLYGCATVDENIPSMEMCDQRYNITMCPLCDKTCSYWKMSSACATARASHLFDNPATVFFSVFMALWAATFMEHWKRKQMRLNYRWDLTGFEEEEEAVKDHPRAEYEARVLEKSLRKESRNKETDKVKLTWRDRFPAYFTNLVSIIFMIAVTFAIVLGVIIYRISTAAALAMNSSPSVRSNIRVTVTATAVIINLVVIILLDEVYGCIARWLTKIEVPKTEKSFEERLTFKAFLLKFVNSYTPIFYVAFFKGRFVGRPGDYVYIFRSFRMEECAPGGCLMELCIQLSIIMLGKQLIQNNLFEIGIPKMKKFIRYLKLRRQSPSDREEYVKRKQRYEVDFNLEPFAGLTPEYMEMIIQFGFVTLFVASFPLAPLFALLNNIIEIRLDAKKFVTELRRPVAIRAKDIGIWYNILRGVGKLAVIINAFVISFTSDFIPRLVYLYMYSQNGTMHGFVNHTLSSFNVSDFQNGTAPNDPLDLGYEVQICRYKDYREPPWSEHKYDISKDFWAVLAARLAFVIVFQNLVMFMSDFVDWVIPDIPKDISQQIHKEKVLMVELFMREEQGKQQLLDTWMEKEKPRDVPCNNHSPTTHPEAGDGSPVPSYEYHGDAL
UPR CHOP act – activators of apoptotic arm of unfolded protein response (CHOP); CHO-CHOP luciferase reporter, UPR activation, luminescence; percent of tunicamycin response over DMSO baseline; activation, % at 10 µM; hit rate 0.34% among 330,000;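 active = at 10 µM dose, activation of 40% or more, normalized to positive control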;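 also: 100% = tunicamycin at 10 µg/mL and 0% = DMSO alone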
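System: CHO CHOP reporter cells. Amount: 500 cells per well. Buffer or medium: F12 medium, 10% FBS. Compound dosing: one dose, 10 µM in 0.5% DMSO. Incubation: 6 h compound exposure at 37 °C after overnight seeding. Technique: Steady-Glo luciferase luminescence. Benchmarks: tunicamycin and DMSO controls.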
CHOP inhibitor – CHOP inhibition in unfolded protein response; inhibition, % at 10 µM; hit rate 3.8% among 220,000; AID 2732; CHO-K1 CHOP-promoter luciferase, tunicamycin-induced, 15-18 h;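 active = compounds that reduced the stress-induced luciferase reporter signal by more than about 70% of percent inhibition, limit read from the data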;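 also: 0% = tunicamycin plus vehicle and 100% = wells without tunicamycin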
TMEM16A inh – mouse TMEM16A channel inhibition, primary screen; hit rate 1.2% among 310,000; normalized B-score (activity score, 25-100; higher = stronger inhibition) at 10 µM; HEK293 TMEM16A/YFP iodide influx fluorescence, ionomycin;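 active = ratio plate-corrected score three or more library SD toward inhibition, starting fluorescence score within five deviations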;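 also: score derived from kinetic fluorescence span divided by baseline fluorescence per well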
XBP1 UPR activ – adaptive UPR (XBP1) activation; CHO-XBP1 luciferase reporter, IRE1-XBP1 UPR activation, luminescence; percent of tunicamycin response, DMSO as zero; activation, % at 20 µM; hit rate 0.33% among 330,000; AID 463104;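 active = versus positive control, 20 µM dose yields 30% or more activation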;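 also: 100% = tunicamycin at 10 µg/mL and 0% = DMSO only wells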
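Material – CHO cell line with stable XBP1 luciferase reporter · Buffer or medium – F12 plus 10% FBS · Compound – single point, 20 µM final compound, 1% DMSO · Schedule – 16-18 h cell attachment at 37 °C, then 6 h compound exposure · Signal – Steady-Glo luminescence read · Benchmarks – high control tunicamycin 10 µg/mL final, low control DMSO vehicle only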
Lipid droplet – hepatic lipid droplet formation modulation | AML12 mouse hepatocytes, oleate lipid droplets, BODIPY imaging | inhibition, % at 6.5 µM | hit rate 0.4% among 240,000 | AID 1656;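 active = lipid droplet intensity inhibited by at least 50%, with more than 500 cells counted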
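System: AML12 hepatocytes (mouse). Probe or stimulus: oleic acid at 100 µM to induce lipid droplet formation. Times: overnight treatment with compound plus oleate. Detection: Image-based BODIPY and DAPI two-channel analysis. Evaluation: percent inhibition of filter-corrected integrated lipid droplet intensity per well.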
Starred values were filed as active, the others as inactive; i = inactive; . = not tested or not shown.

SMILES	ANO1 activ	UPR CHOP act	CHOP inhibitor	TMEM16A inh	XBP1 UPR activ	Lipid droplet
CCN(CC(=O)Nc1ccc(OC)cc1)C(=O)CN1C(=O)NC(C)(c2ccc3ccccc3c2)C1=O (centres undefined)	i	2.9	.	i	-6.2	-5.1
Cc1cc(Br)ccc1NC(=O)CNC(=O)CNc1cccc([N+](=O)[O-])c1	i	-0.2	.	.	-2.8	.
FC(F)Sc1ccc(NC(=S)NC2CCCCC2)cc1	i	1.7	94.9*	i	2.7	.
CCC(Sc1nnnn1-c1ccccc1)C(=O)Nc1nc2ccccc2s1 (centres undefined)	i	-0.3	88.7*	i	-2.4	-8.9
Cc1nn(C(=O)CNS(=O)(=O)c2ccccc2)c(C)c1Sc1ccc(Cl)cc1	i	-0.8	81.6*	i	0.9	-4.6
O=[N+]([O-])c1ccc(N/N=C/c2sc(N3CCOCC3)nc2-c2ccccc2)c(S(=O)(=O)Nc2ccc(Cl)cc2)c1	i	.	86.1*	.	.	-23.9
O=C(CSc1ncccn1)NCc1cccs1	i	0.7	-19.0	i	-0.7	-3.7
Cc1cc2nc(-c3ccc(SCC(=O)NC(C)C)nc3)[nH]c2cc1C	.	4.5	0.5	i	0.9	2.0
COCCN1Cc2cccc(C(=O)NCC3CCN(CC(C)C)C3)c2C1=O (centres undefined)	i	-0.7	15.4	i	-0.7	-2.5
CSc1nc(C)c2c(c1C#N)CCCC2	i	-2.4	91.8*	i	0.5	1.9
COc1ccc(S(=O)(=O)NCc2ccc(C(=O)N3CCN(Cc4ccccc4)CC3)cc2)cc1	i	2.0	.	i	-1.7	6.4
CCN(C(=O)CSc1nccc(=O)[nH]1)c1cccc2ccccc12	i	0.1	.	.	1.8	.
O=C1NCCCC1C(=O)Nc1ccccc1C(F)(F)F (centres undefined)	i	-1.1	8.7	i	10.2	.
Cc1ccc(NC(=O)Nc2cccc([N+](=O)[O-])c2)cc1F	i	9.1	64.5	i	9.0	6.0
Cc1ccc(-n2c(SCC(=O)O)nc3sc4c(c3c2=O)CCCC4)cc1	i	-1.7	4.7	i	0.1	14.6
Cc1cc2c(c(=O)o1)C(c1cccs1)C(C#N)=C(N)O2 (centres undefined)	i	0.0	16.0	i	-6.0	-3.7
O=[N+]([O-])c1ccc2nc(/C=C/c3ccc(Cl)cc3)[nH]c2c1	i	6.1	58.6	i	4.5	.
Cc1ccc2c(c1)NC(c1cccs1)C1=C(CC(C)(C)CC1=O)N2 (centres undefined)	-5.06*	3.7	20.8	i	-0.1	2.9
O=C(NCCOc1nc(N2CCOCC2)nc(N2CCOCC2)n1)Nc1ccccc1	i	0.0	-14.4	i	-1.0	.
CCOC(=O)C1=C(C)N(C)C(=O)NC1c1c(O)ccc2ccccc12 (centres undefined)	i	0.7	.	i	1.2	.
O=c1[nH]c2c(s1)C(c1ccccc1)C1C3CCC(C3)C1S2 (centres undefined)	i	-0.6	65.8	i	3.3	-5.5
Cc1cccc(C)c1OCc1nnc(SCC(=O)Nc2nccs2)o1	i	-3.4	32.9	i	1.0	.
CC(=O)Nc1ccc(S(=O)(=O)NCC(=O)N2CCN(S(=O)(=O)c3cccs3)CC2)cc1	-15.1*	-0.1	.	.	-0.4	.
Cc1cccc(C(=O)NC(C)C(=O)NC(c2nc3ccccc3[nH]2)C(C)C)c1 (centres undefined)	i	-0.5	.	.	0.2	.
O=c1c2c(-c3cccs3)csc2ncn1/N=C/c1ccc(OC(F)F)cc1	i	0.1	77.4*	i	4.8	.
SMILES	ANO1 activ	UPR CHOP act	CHOP inhibitor	TMEM16A inh	XBP1 UPR activ	Lipid droplet
COc1ccc(-c2oc(NC(=O)CSc3ncn[nH]3)c(C#N)c2-c2ccc(OC)cc2)cc1	i	-0.8	60.5	25*	-3.0	.
CC(C)(C)c1ccc(-c2nnc(SCC(=O)NC3CC3)o2)cc1	i	0.8	.	.	-1.3	.
Cc1cc(NC(=O)COC(=O)C(Nc2ccc(C(F)(F)F)cc2Cl)C(C)C)no1 (centres undefined)	i	-0.1	101.8*	100*	8.4	-5.2
Cc1ccc2cc3c(NC(=O)C(C)C)nn(C)c3nc2c1	i	-2.1	78.1*	i	-0.4	.
CC/C(=N/O)c1cnnc(SC)n1	i	0.2	15.4	i	1.9	-7.4
CCn1cc(C(=O)O)c(=O)c2cc(F)c(N/N=C/c3ccccc3[N+](=O)[O-])cc21	i	0.4	77.8*	i	10.3	-25.4
O=c1c2ccccc2n(Cc2cccc(F)c2)c(=O)n1C1CCCC1	i	-2.8	81.6*	i	-0.7	-7.2
COc1ccc2nc(NC(=O)CSc3nnc4n3C(C)(C)Cc3ccccc3-4)sc2c1	-7.98*	-0.4	-10.4	i	0.8	.
Nn1c(SCc2cccc(Br)c2)nnc1-c1cccnc1	i	0.7	-16.5	i	-1.1	20.7
Cc1ccc(C(C(=O)NC2CCCC2)N(Cc2ccc(F)cc2)C(=O)c2csnn2)o1 (centres undefined)	.	-0.5	70.8*	i	1.9	.
COC(=O)c1sc(NC(=O)C2c3ccccc3Oc3ccccc32)c(C(=O)OC)c1C	i	6.1	13.7	i	-2.0	0.9
CC1=CC2=NC(=O)/C(=C\c3cc(C)n(-c4ccc(F)cc4)c3C)C(=N)N2O1	i	1.6	4.8	i	6.3	-1.8
c1ccc2c(c1)CCN(c1nc3ccccc3n3cnnc13)C2	i	0.4	70.5*	i	5.9	.
CCc1ccc([C@@H]2CC=C(C(=O)O)[C@H](c3ccc(Cl)cc3)N2S(=O)(=O)c2ccc(C)cc2)cc1	i	1.4	.	100*	-0.2	.
O=C(Oc1c(CN2CCOCC2)cc(Cl)c2cccnc12)c1ccccc1Cl	i	39.8	-4.6	i	18.9	3.2
O=C(Nc1cccc(-c2ccc(N3CCOCC3)nn2)c1)c1ccc(F)cc1F	i	4.9	.	i	4.3	.
O=C(NC1CCCC1)c1cc(-c2ccc(Cl)cc2Cl)on1	i	7.7	.	i	0.3	6.4
O=C1CCCN1CCCN=c1c([N+](=O)[O-])nn(-c2ccc(Cl)cc2)n1O	-41.6*	.	7.8	.	.	-37.2
Cc1cc2cc(C(c3nnnn3Cc3ccco3)N3CCc4ccccc43)c(=O)[nH]c2cc1C (centres undefined)	i	0.1	86.2*	i	-2.7	.
COc1cc2c(cc1NC(=O)Nc1cccc(C)c1)oc1ccccc12	i	-0.1	89.5*	i	-0.6	-9.8
